The values below come from ChEMBL document CHEMBL1156902, “Evaluation of 3,4-dihydroquinazoline-2(1H)-thiones as inhibitors of alpha-MSH-induced melanin production in melanoma B16 cells” (Bioorg Med Chem, 2010).

The test system of data set [1] is B16. Description: Inhibition of alpha-MSH-induced melanin production in mouse B16 cells at 10 uM after 72 hrs. Format: functional. As to conditions: B16, 72 h.
Data set [2] has as its system B16. Description: Inhibition of alpha-MSH-induced melanin production in mouse B16 cells after 72 hrs. The format is functional, cell-based. As to conditions: B16, 72 h. The method in brief: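 B16 cells were seeded at 2.5 × 10³ per well and held 24 h at 37 °C in 5% CO₂. They were then stimulated with α-MSH for 72 h plus sample (10 nM in methods; 100 nM in results text). Cells were lysed in 1 N NaOH–10% DMSO at 80 °C. Melanin was read at A405 against a synthetic melanin standard, as the mean of 3–5 independent experiments.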

For data set [3], the system named is B16. Put plainly: Inhibition of alpha-MSH-induced melanin production in mouse B16 cells at 100 uM after 72 hrs. Format: functional. As to conditions: B16, 72 h.
Data set [4] deals with B16. Put plainly: Cytotoxicity against mouse B16 cells assessed as viability at 1 to 30 uM after 72 hrs by MTT assay in presence of alphaMSH. As to conditions: b16, 72 h. The format is cell-based. The gist of the method:
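B16 cells were exposed to test compound for 72 h with α-MSH (10 nM). They were then given MTT for 2 h, and the formazan was dissolved in 100% DMSO. Viability was read as optical density at 590 nm.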

Data set [5] concerns the target T1, Tyrosinase (Mus musculus) (UniProt P11344).
T1 sequence (whole entry): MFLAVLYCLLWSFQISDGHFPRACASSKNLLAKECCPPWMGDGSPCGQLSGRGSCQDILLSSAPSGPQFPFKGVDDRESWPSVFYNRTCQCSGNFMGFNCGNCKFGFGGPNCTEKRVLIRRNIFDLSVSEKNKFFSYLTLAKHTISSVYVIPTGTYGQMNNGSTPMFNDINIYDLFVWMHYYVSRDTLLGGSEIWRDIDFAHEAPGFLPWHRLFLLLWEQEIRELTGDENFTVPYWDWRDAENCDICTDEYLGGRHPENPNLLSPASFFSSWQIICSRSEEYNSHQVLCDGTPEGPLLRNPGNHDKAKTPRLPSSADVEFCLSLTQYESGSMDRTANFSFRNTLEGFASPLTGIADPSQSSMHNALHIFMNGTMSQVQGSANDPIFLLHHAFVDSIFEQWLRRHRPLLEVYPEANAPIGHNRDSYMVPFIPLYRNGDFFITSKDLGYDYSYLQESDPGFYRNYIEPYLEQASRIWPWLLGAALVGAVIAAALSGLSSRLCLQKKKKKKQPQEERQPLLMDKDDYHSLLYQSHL
Put plainly: Inhibition of mouse tyrosinase in 48 hrs alpha-MSH-induced mouse B16 cells by Western blot analysis. The format is cell-based. The gist of the method: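 B16 cells were stimulated with α-MSH for 48 h plus compound, then lysed in Tris/NaCl/SDS/NP-40 buffer with protease inhibitors at pH 7.4. Equal protein was run on SDS-PAGE, blotted to PVDF and blocked with milk or BSA. Anti-tyrosinase (1:1000) was applied overnight at 4 °C, with GAPDH (1:5000) as internal control. Detection used an HRP secondary and ECL.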

Data set [6] has as its target T1, Tyrosinase (Mus musculus). Description: Inhibition of mouse tyrosinase in 48 hrs alpha-MSH-induced mouse B16 cells at 0.3 to 10 uM. The format is cell-based.

Activity calls are given as the source filed them. The rule behind the calls is not given here.

In data set [1], `O=C1Nc2ccc(Cl)cc2CN1CCc1ccccc1` returned an inhibition at 10 µM of 18%. The compound also had a 50% inhibitory concentration (IC50) in data set [2] above 10 µM.

On to `NC(=O)Nc1ccccc1`, for which the inhibition at 100 µM in data set [3] is 0%.

In turn, `Cc1ccc2c(c1)CN(CCc1ccc(C(C)C)cc1)C(=S)N2` displayed an inhibition at 10 µM in data set [1] above 100%. The half-inhibitory concentration (IC50) in data set [2] was determined as 0.5 µM.

The compound `Cc1ccc2c(c1)CN(CCc1ccccc1)C(=S)N2` returned an inhibition at 10 µM in data set [1] above 100%. The compound further registered an IC50 in data set [2] of 0.8 µM.

Take `Cc1ccc2c(c1)NC(=O)N(CCc1ccccc1)C2`: testing at 10 µM in data set [1] gave an inhibition of 24%. Besides, the IC50 in data set [2] is above 10 µM.

In data set [1], `Cc1ccc2c(c1)CN(CCc1cccc3ccccc13)C(=O)N2` came in with an inhibition at 10 µM of 5%. The compound further gave a half-maximal inhibitory concentration (IC50) in data set [2] above 10 µM.

The compound `Cc1ccc2c(c1)CN(CCc1ccc(Cl)cc1)C(=S)N2` yielded an inhibition at 10 µM in data set [1] above 100%. The IC50 in data set [2] stood at 4.3 µM.

For the compound `Cc1ccc(CCN2Cc3cc(C)ccc3NC2=O)cc1`, at 10 µM the inhibition in data set [1] was 10%. This compound also showed an IC50 in data set [2] above 10 µM.

With `S=C1Nc2ccc(Cl)cc2CN1CCc1ccccc1`, in data set [1], the inhibition at 10 µM was above 100%. The same compound registered a concentration for half-maximal inhibition (IC50) in data set [2] of 2.8 µM.

As for `S=C1Nc2ccc(Cl)cc2CN1CCc1ccc(Cl)cc1`, the inhibition at 10 µM in data set [1] was above 100%. The compound also gave an IC50 in data set [2] of 1.6 µM.

As for `Cc1ccc2c(c1)CN(CCc1ccc(Cl)cc1Cl)C(=O)N2`, in data set [1], 10 µM produced 11% inhibition. The compound also had an IC50 in data set [2] above 10 µM.

In the case of `Cc1ccc(CCN2Cc3cc(Cl)ccc3NC2=O)cc1`, in data set [1], the inhibition at 10 µM stood at 6%. This compound also had an IC50 in data set [2] above 10 µM.

For `Cc1ccc2c(c1)CN(CCc1ccccc1)C(=O)N2`, in data set [1], the inhibition at 10 µM was found to be 16%. Also, the IC50 in data set [2] is above 10 µM.

As to `OC[C@H]1O[C@@H](Oc2ccc(O)cc2)[C@H](O)[C@@H](O)[C@@H]1O` [ARBUTIN], inhibition in data set [2] was half-maximal at 180 µM (IC50).

The compound `Cc1ccc2c(c1)CN(CCc1ccc(C(C)C)cc1)C(=O)N2` yielded an inhibition at 10 µM in data set [1] of 6%. In data set [2], this compound came in with an IC50 above 10 µM.

As for `Cc1ccc(CCN2Cc3cc(C)ccc3NC2=S)cc1`, the inhibition at 10 µM in data set [1] was above 100%. Further, half-maximal inhibition in data set [2] (IC50) was put at 2.7 µM.

With `Cc1ccc2c(c1)CN(CCc1ccc(Cl)cc1)C(=O)N2`, in data set [1], testing at 10 µM gave an inhibition of 15%. The IC50 in data set [2] was above 10 µM.

As for `Cc1ccc(CCN2Cc3cc(Cl)ccc3NC2=S)cc1`, the inhibition at 10 µM in data set [1] is above 100%. Besides, the 50% inhibitory concentration (IC50) in data set [2] is 5.5 µM.

`O=C1Nc2ccc(Cl)cc2CN1CCc1ccc(Cl)cc1` had an inhibition at 10 µM in data set [1] of 7%. The compound further registered an IC50 in data set [2] above 10 µM.

Take `O=c1cc(CO)occ1O` [KOJIC ACID]: in data set [2], it took 70 µM to reach half-maximal inhibition (IC50).

Turning to `Cc1cccc2c1CN(CCc1ccccc1)C(=O)N2`, in data set [1], the inhibition at 10 µM turned out to be 18%. In data set [2], this compound yielded an IC50 of 9.8 µM.

`Cc1ccc2c(c1)CN(CCc1cccc3ccccc13)C(=S)N2` gave an inhibition at 10 µM in data set [1] above 100%. Moreover, the 50% inhibitory concentration (IC50) in data set [2] stood at 2.4 µM.

Consider `Cc1ccc2c(c1)CN(CCc1ccc(Cl)cc1Cl)C(=S)N2`, for which the inhibition at 10 µM in data set [1] was above 100%. The concentration for half-maximal inhibition (IC50) in data set [2] was found to be 0.5 µM. Besides, the Activity result in data set [4] is “Non-toxic”. Further, in data set [5], the inhibition entry was “Dose-dependent effect”. Besides, the inhibition entry in data set [6] is “inactive”.

`Cc1cccc2c1CN(CCc1ccccc1)C(=S)N2` returned an inhibition at 10 µM in data set [1] above 100%. Moreover, in data set [2], 1.1 µM corresponded to half-maximal inhibition (IC50).

Take `Cc1ccc2c(c1)NC(=S)N(CCc1ccccc1)C2`: the inhibition at 10 µM in data set [1] is above 100%. This compound also registered a concentration for half-maximal inhibition (IC50) in data set [2] of 0.8 µM.
